KCNQ1 act: potentiators or activators of KCNQ1 channel, primary screen, cell-based, thallium flux, high-throughput. Potassium voltage-gated channel subfamily KQT member 1 (Homo sapiens), P51787. CHO-K1 KCNQ1, thallium flux FluxOR fluorescence; hits give high values. B-score at 10 µM. 0.35% of 310,000 active. AID 2648, 2010;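 active means fluorescence ratio B-score, a plate-corrected score, at least three library SD, with initial intensity B-score within 5 SD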
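Doses: Single concentration per compound, DMSO matched to controls | Test system: KCNQ1-transfected CHO-K1 cells | Timing: 90 min dye loading and 20 min compound exposure, both at room temperature | Measured by: Kinetic FluxOR thallium fluorescence, 10-s 1-Hz baseline, 110-s post-stimulus read | Medium: Assay buffer with matched DMSO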
KCNK9 block: KCNK9 potassium channel inhibitors, primary screen, HEK293 cells, thallium flux. Potassium channel subfamily K member 9 (Homo sapiens), Q9NPC2. FluxOR thallium flux fluorescence; hits give low values. B-score at 10 µM. 1.2% of 310,000 active;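 active means ratio B-score over 3 SD below the library mean, with starting fluorescence within 5 SD of its mean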;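 further: negative B-score means less thallium flux so channel inhibition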
KCNQ1 inh: inhibitors of human KCNQ1 channel, primary screen, cell-based, thallium flux, high-throughput; CHO-K1 KCNQ1, FluxOR thallium flux fluorescence; hits give high values; B-score at 10 µM; 1.3% of 310,000 active;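 active means compounds whose thallium flux B-score, printed positive for inhibition, exceeds three library SD while starting fluorescence stays within three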;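 further: channel opened by potassium depolarization with thallium stimulus after 20 min compound exposure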
KCC2 mod: KCC2 cotransporter modulators, thallium flux, primary screen, cell-based, HEK293 KCC2, FluoZin-2 fluorescence, MLSMR. Solute carrier family 12 member 5 (Homo sapiens), Q9H2X9. KCC2 cells, thallium flux FluoZin-2 fluorescence. B-score of Tl+ flux slope (higher = more flux/activation; lower = inhibition) at 10 µM. 2.2% of 190,000 active;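 active means thallium flux slope and its plate-corrected score both differing from the plate sample mean at a set confidence after two filtering rounds, in either direction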;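 further: slope of fluorescence scaled to starting intensity during 10 to 20 s after thallium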
KCNK3 block: human KCNK3 channel inhibitors, primary screen, CHO cells, FluxOR thallium flux, B-score | Potassium channel subfamily K member 3 (Homo sapiens), O14649 | FluxOR fluorescence; hits give low values | B-score at 10 µM | 0.84% of 340,000 active;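 active means B-score under library mean minus 4 SD, starting fluorescence ratio at most library mean plus 5 SD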;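 further: more negative B-score means stronger inhibition of thallium flux through KCNK3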
Target sequence (O14649 whole entry, looked up): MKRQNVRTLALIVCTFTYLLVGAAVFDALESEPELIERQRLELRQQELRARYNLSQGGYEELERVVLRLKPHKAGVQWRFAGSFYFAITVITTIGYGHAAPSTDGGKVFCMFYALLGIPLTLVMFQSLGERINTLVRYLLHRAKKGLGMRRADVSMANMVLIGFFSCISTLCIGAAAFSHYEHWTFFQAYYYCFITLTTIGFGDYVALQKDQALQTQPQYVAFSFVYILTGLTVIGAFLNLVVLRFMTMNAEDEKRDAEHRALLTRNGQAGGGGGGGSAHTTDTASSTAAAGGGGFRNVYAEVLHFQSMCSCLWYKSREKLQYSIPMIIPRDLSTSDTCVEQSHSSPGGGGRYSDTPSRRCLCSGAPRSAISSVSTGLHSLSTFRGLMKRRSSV
hERG rescue: hERG rescue from dofetilide block, primary screen, cell-based, CHO-hERG, FluxOR thallium flux, dofetilide IC70 | Voltage-gated inwardly rectifying potassium channel KCNH2 (Homo sapiens), Q12809 | dofetilide IC70 present | activation (rescue from dofetilide block), less the hit threshold, % at 10 µM | 0.51% of 310,000 active | AID 1511, 2009;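 active means activation above the mean of controls blocked by dofetilide plus 5 SD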;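 further: thallium influx through hERG after potassium depolarization seen as dye fluorescence rise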
KCNK9 inh conf: KCNK9 potassium channel inhibitors, confirmation, HEK293 cells, thallium flux, duplicate; FluxOR thallium flux fluorescence; AID 492992, 2010; 43% of 4,900 active; shares compounds with KCNK9 block; inhibition, % at 10 µM;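 active means thallium signal inhibited by more than 5 SD of the compound-free buffer control wells, on both duplicate plates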;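 further: 0% = assay buffer control wells without compound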
Kir2-1 spec: mouse Kir2.1 channel inhibition, confirmation, selectivity assay for KCNK9 modulator project, cell-based, HEK293, thallium flux | shares compounds with KCNK9 block | Kir2.1 cells, FluxOR thallium flux fluorescence | 4% of 4,900 active | inhibition, % at 10 µM;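 active means thallium signal drop more than 5 SD beyond the mean of the no-compound control wells, seen in both duplicate plates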;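 further: signal is fluorescence rise after thallium addition divided by baseline fluorescence; plate controls were assay buffer only for no effect and full block by chlorpromazine control for full effect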
KCNK9 uninduced: thallium flux in non-induced HEK293 cells, confirmation, counter-screen for KCNK9 inhibitor project, cell-based, second counter screen, non-induced KCNK9-HEK293 | shares compounds with KCNK9 block | FluxOR thallium flux | inhibition, % at 10 µM | 40% of 4,900 active | AID 492997, 2010;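 active means thallium signal drop beyond 5 SD of the untreated control mean, on both duplicate plates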;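 further: plate controls were buffer only IC0 wells for no effect and SID17386958 at its maximal inhibitory level for full effect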
KCNK3 confirm: retest of human KCNK3 channel inhibitors, confirmation, CHO cells, FluxOR thallium flux, triplicate. AID 651638, 2012. FluxOR fluorescence; 0% buffer, 100% carvedilol maximal block. shares compounds with KCNK3 block. 99% of 2,400 active. ratio percent of control, % at 10 µM;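 active means ratio percent of control, averaged over triplicates, above buffer control mean plus 5 SD, cut at about 64% in these data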;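 further: ratio is the fluorescence rise from min to max over baseline after thallium stimulus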
KCNK3 noninduced: thallium flux inhibition in non-induced cells, primary screen, counter-screen for KCNK3 inhibitor project, cell-based, non-induced KCNK3 line, FluxOR thallium, triplicate; shares compounds with KCNK3 block; non-induced KCNK3 parental cells; hits give low values; thallium flux ratio (lower = more inhibition) at 10 µM; 40% of 2,400 active;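 active means thallium flux ratio, averaged over three wells, more than 5 SD below the buffer control mean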;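 further: host cells are CHO cells without KCNK3 induction; ratio is peak minus trough fluorescence over baseline then normalized to buffer controls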
* = called active by the depositor; i = inactive; nt = no result given. This is a sample that favours compounds with a hit; in the whole collection about 4.1% have one here.

SMILES	KCNQ1 act	KCNK9 block	KCNQ1 inh	KCC2 mod	KCNK3 block	hERG rescue	KCNK9 inh conf	Kir2-1 spec	KCNK9 uninduced	KCNK3 confirm	KCNK3 noninduced
CN1C(=O)C(=Cc2ccccc2OCc2ccccc2Cl)C(=O)N(C)C1=O	i	i	i	-0.317	i	-7.8	nt	nt	nt	nt	nt
CCCC(=O)NC(Oc1ccc(OC)cc1)C(Cl)(Cl)Cl (configuration not stated)	i	i	i	-0.454	i	-6.5	nt	nt	nt	nt	nt
COc1ccccc1OCCCn1cc(C(=O)C2CC2)c2ccccc21	i	i	i	-1.03	-8.82*	-13.8	nt	nt	nt	111.0*	i
Oc1ccccc1/C=N/NP(=S)(c1ccccc1)c1ccccc1	i	-13.3*	12*	0.0488	-14.7*	-14.2	42.5%*	i	35.0%*	109.0*	0.15*
O=C(c1ccc(Cl)cc1)C1CCCN(Cc2ccc3nonc3c2)C1 (configuration not stated)	i	-8.12*	i	nt	-9.16*	-13.4	58.5%*	i	i	95.3*	i
CCN(CC)c1ccc(/C=C/[N+](=O)[O-])cc1	i	i	6*	i	-13.8*	-45.0	nt	nt	nt	133.0*	0.09*
Oc1ccc(/C=N/NP(=S)(c2ccccc2)c2ccccc2)c(O)c1O	i	i	i	-1.19	i	-11.7	nt	nt	nt	nt	nt
C#CCN1CCN(c2cccc(C(F)(F)F)c2)CC1	i	i	i	-0.0762	i	1.4	nt	nt	nt	nt	nt
COc1nc2ccccc2nc1N1CCN(C)CC1	i	i	i	nt	i	-11.1	nt	nt	nt	nt	nt
CN1C(=O)C(=Cc2c(OCc3cnc(Cl)s3)ccc3ccccc23)C(=O)N(C)C1=O	i	-15.4*	i	-0.101	-9.03*	-25.2	70.0%*	i	27.0%*	101.3*	i
CCN(CC(=O)Nc1ccc(C#N)c(Cl)c1)CC(=O)NC(C)(C)C	i	i	i	-1.77	i	-1.8	nt	nt	nt	nt	nt
NC(=O)c1ccc(OCCC(O)N2CC=C(c3ccc(F)cc3)CC2)cc1 (configuration not stated)	nt	nt	nt	nt	i	nt	nt	nt	nt	nt	nt
Cc1c(C(=O)c2cccc3ccccc23)c2cccc3c2n1[C@H](CN1CCOCC1)CO3	i	i	i	nt	-11*	-3.0	nt	nt	nt	79.7*	0.157*
COc1ccccc1OCCCn1cc(C(C)=O)c2ccccc21	i	i	i	-0.837	i	-20.2	nt	nt	nt	nt	nt
O=P(Nc1cccc(F)c1)(Oc1ccccc1F)Oc1ccccc1F	i	-10.6*	i	-0.242	-11.9*	-34.1	47.5%*	i	31.0%*	86.7*	0.127*
N#Cc1ccc(NC(=O)CCNC(=O)c2ccco2)cc1Cl	i	i	i	nt	-10.2*	-10.3	nt	nt	nt	95.3*	0.15*
